Source: ChEMBL document CHEMBL2202974 (J Med Chem, 2011)

Experiments:
[1] = Drug uptake in monkey lateral temporal cortex at 4.92 to 6.6 mCi, iv administered as bolus dose measured at 120 mins by PET imaging analysis; type: ADME, organism-based, Macaca mulatta; conditions: rhesus monkey, in vivo, 2 h
[2] = Drug uptake in monkey amygdala at 6.2 mCi, iv administered as bolus dose followed by naloxone-treatment at 37 mins measured at 120 mins by PET imaging analysis; type: ADME, organism-based, Macaca mulatta; conditions: rhesus monkey, in vivo, 2 h
Method in brief: (§1)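 Anesthetised rhesus monkey given iv bolus of radioligand; a high dose of naloxone was given at 37 min after radioligand. PET regional time-activity curves were expressed as %SUV.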

[3] = Drug uptake in monkey hypothalamus at 4.92 to 6.6 mCi, iv administered as bolus dose measured at 120 mins by PET imaging analysis; type: ADME, organism-based, Macaca mulatta; conditions: rhesus monkey, in vivo, 2 h
[4] = Drug uptake in SB612111-pretreated monkey amygdala at 4.92 to 6.6 mCi, iv administered at 10 mins post SB612111-treatment measured within 10 mins by PET imaging analysis; type: ADME, organism-based, Macaca mulatta; conditions: rhesus monkey, in vivo
[5] = Drug uptake in monkey caudate at 6.2 mCi, iv administered as bolus dose followed by SB612111-treatment at 40 mins measured at 100 mins by PET imaging analysis; type: ADME, organism-based, Macaca mulatta, Caudate nucleus; conditions: rhesus monkey, in vivo
Method in brief: (§2)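 Anesthetised rhesus monkey given iv bolus of radioligand; the NOP antagonist was given at 40 min after radioligand to test displacement. PET regional time-activity curves were expressed as %SUV.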

Brain [6] = experiment: Drug uptake in 129/S6 mouse brain at 0.6 nM after 120 mins by autoradiographic analysis; type: ADME, tissue-based
[7] = Fraction unbound in monkey plasma; type: ADME, cell-free, Macaca mulatta; conditions: rhesus monkey
Method in brief: (§3)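 Plasma free fraction of the radioligand measured in vitro. Monkey: 3 samples from each of two monkeys (n = 6). Human: pooled plasma, three samples from each of two subjects.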

[8] = Chemical stability of the compound in sodium phosphate buffer after 2 hrs at pH 7.4; type: physicochemical; conditions: read-out: Stability
[9] = Drug uptake in SB612111-pretreated monkey caudate at 4.92 to 6.6 mCi, iv administered at 10 mins post SB612111-treatment measured within 10 mins by PET imaging analysis; type: ADME, organism-based, Macaca mulatta, Caudate nucleus; conditions: rhesus monkey, in vivo
[10] = Drug uptake in SB612111-pretreated monkey hypothalamus at 4.92 to 6.6 mCi, iv administered at 10 mins post SB612111-treatment measured within 10 mins by PET imaging analysis; type: ADME, organism-based, Macaca mulatta; conditions: rhesus monkey, in vivo
[11] = Drug uptake in monkey hypothalamus at 4.92 to 6.6 mCi, iv administered as bolus dose measured up to 20 mins by PET imaging analysis; type: ADME, organism-based, Macaca mulatta; conditions: rhesus monkey, in vivo
Plasma [12] = experiment: Metabolic stability in SB612111-pretreated monkey plasma at 4.9 to 6.6 mCi, iv administered as bolus dose 10 mins post SB612111-treatment up to 100 mins; type: ADME, organism-based, Macaca mulatta; conditions: rhesus monkey, in vivo
Method in brief: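 Preblock scans were run in the same anesthetized (ketamine, isoflurane) rhesus monkeys about 3 h after the baseline scan. Plasma was extracted into acetonitrile, and the supernatant was analysed by HPLC to give the percentage of radioactivity present as unchanged radioligand over time.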

[13] = Metabolic stability in monkey plasma at 4.9 to 6.6 mCi, iv administered as bolus dose up to 100 mins; type: ADME, organism-based, Macaca mulatta; conditions: rhesus monkey, read-out: Stability
Method in brief: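 For baseline scans, male rhesus monkeys were immobilized with ketamine and kept under 1–3% isoflurane. Plasma sampled during the scan was extracted into acetonitrile, and the supernatant was analysed by HPLC for the parent fraction.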

[14] = Drug uptake in monkey cerebellum at 4.92 to 6.6 mCi, iv administered as bolus dose measured at 120 mins by PET imaging analysis; type: ADME, organism-based, Macaca mulatta; conditions: rhesus monkey, in vivo, 2 h
[15] = Drug uptake in monkey hypothalamus at 6.2 mCi, iv administered as bolus dose followed by naloxone-treatment at 37 mins measured at 120 mins by PET imaging analysis; type: ADME, organism-based, Macaca mulatta; conditions: rhesus monkey, in vivo, 2 h; method in brief: as §1
[16] = Fraction unbound in human plasma; type: ADME, cell-free; method in brief: as §3
[17] = Drug uptake in monkey lateral temporal cortex at 6.2 mCi, iv administered as bolus dose followed by SB612111-treatment at 40 mins measured at 100 mins by PET imaging analysis; type: ADME, organism-based, Macaca mulatta; conditions: rhesus monkey, in vivo; method in brief: as §2
[18] = Drug uptake in monkey cerebellum at 6.2 mCi, iv administered as bolus dose followed by SB612111-treatment at 40 mins measured at 100 mins by PET imaging analysis; type: ADME, organism-based, Macaca mulatta; conditions: rhesus monkey, in vivo; method in brief: as §2
[19] = Drug uptake in monkey amygdala at 6.2 mCi, iv administered as bolus dose followed by SB612111-treatment at 40 mins measured at 100 mins by PET imaging analysis; type: ADME, organism-based, Macaca mulatta; conditions: rhesus monkey, in vivo; method in brief: as §2
[20] = Drug uptake in monkey caudate at 4.92 to 6.6 mCi, iv administered as bolus dose measured at 120 mins by PET imaging analysis; type: ADME, organism-based, Macaca mulatta, Caudate nucleus; conditions: rhesus monkey, in vivo, 2 h
[21] = Drug uptake in monkey cerebellum at 4.92 to 6.6 mCi, iv administered as bolus dose measured up to 20 mins by PET imaging analysis; type: ADME, organism-based, Macaca mulatta; conditions: rhesus monkey, in vivo
[22] = Drug uptake in SB612111-pretreated monkey hypothalamus at 4.92 to 6.6 mCi, iv administered at 10 mins post SB612111-treatment measured from 10 to 120 mins by PET imaging analysis; type: ADME, organism-based, Macaca mulatta; conditions: rhesus monkey, in vivo
[23] = Drug uptake in SB612111-pretreated monkey lateral temporal cortex at 4.92 to 6.6 mCi, iv administered at 10 mins post SB612111-treatment measured from 10 to 120 mins by PET imaging analysis; type: ADME, organism-based, Macaca mulatta; conditions: rhesus monkey, in vivo
[24] = Drug uptake in monkey amygdala at 4.92 to 6.6 mCi, iv administered as bolus dose measured at 120 mins by PET imaging analysis; type: ADME, organism-based, Macaca mulatta; conditions: rhesus monkey, in vivo, 2 h
[25] = Drug uptake in monkey hypothalamus at 6.2 mCi, iv administered as bolus dose followed by SB612111-treatment at 40 mins measured at 100 mins by PET imaging analysis; type: ADME, organism-based, Macaca mulatta; conditions: rhesus monkey, in vivo; method in brief: as §2
Plasma [26] = experiment: Drug metabolism in monkey plasma assessed as radiometabolite formation at 4.9 to 6.6 mCi, iv administered as bolus dose up to 100 mins; type: ADME, organism-based, Macaca mulatta; conditions: rhesus monkey, in vivo
[27] = Drug uptake in monkey amygdala at 4.92 to 6.6 mCi, iv administered as bolus dose measured up to 20 mins by PET imaging analysis; type: ADME, organism-based, Macaca mulatta; conditions: rhesus monkey, in vivo
[28] = Drug uptake in SB612111-pretreated monkey cerebellum at 4.92 to 6.6 mCi, iv administered at 10 mins post SB612111-treatment measured within 10 mins by PET imaging analysis; type: ADME, organism-based, Macaca mulatta; conditions: rhesus monkey, in vivo
[29] = Metabolic stability in monkey blood for 0.5 hrs; type: ADME, tissue-based, Macaca mulatta; conditions: rhesus monkey, read-out: Stability
Method in brief: (§4)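 The [11C]-labelled radioligand was incubated in vitro in monkey whole blood or monkey plasma for 0.5 h at room temperature. Stability was expressed as the percentage of radioactivity remaining as unchanged radioligand (n = 6).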

[30] = Drug uptake in monkey lateral temporal cortex at 4.92 to 6.6 mCi, iv administered as bolus dose measured up to 20 mins by PET imaging analysis; type: ADME, organism-based, Macaca mulatta; conditions: rhesus monkey, in vivo
[31] = Drug uptake in monkey cerebellum at 6.2 mCi, iv administered as bolus dose followed by naloxone-treatment at 37 mins measured at 120 mins by PET imaging analysis; type: ADME, organism-based, Macaca mulatta; conditions: rhesus monkey, in vivo, 2 h; method in brief: as §1
[32] = Drug uptake in SB612111-pretreated monkey cerebellum at 4.92 to 6.6 mCi, iv administered at 10 mins post SB612111-treatment measured from 10 to 120 mins by PET imaging analysis; type: ADME, organism-based, Macaca mulatta; conditions: rhesus monkey, in vivo
[33] = Drug uptake in SB612111-pretreated monkey amygdala at 4.92 to 6.6 mCi, iv administered at 10 mins post SB612111-treatment measured from 10 to 120 mins by PET imaging analysis; type: ADME, organism-based, Macaca mulatta; conditions: rhesus monkey, in vivo
Plasma [34] = experiment: Drug metabolism in SB612111-pretreated monkey plasma assessed as radiometabolite formation at 4.9 to 6.6 mCi, iv administered as bolus dose 10 mins post SB612111-treatment up to 100 mins; type: ADME, organism-based, Macaca mulatta; conditions: rhesus monkey, in vivo
[35] = Drug uptake in monkey caudate at 4.92 to 6.6 mCi, iv administered as bolus dose measured up to 20 mins by PET imaging analysis; type: ADME, organism-based, Macaca mulatta, Caudate nucleus; conditions: rhesus monkey, in vivo
[36] = Drug uptake in SB612111-pretreated monkey caudate at 4.92 to 6.6 mCi, iv administered at 10 mins post SB612111-treatment measured from 10 to 120 mins by PET imaging analysis; type: ADME, organism-based, Macaca mulatta, Caudate nucleus; conditions: rhesus monkey, in vivo
Brain [37] = experiment: Drug uptake in NOP knockout mouse brain at 0.6 nM after 120 mins by autoradiographic analysis; type: ADME, tissue-based
[38] = Drug uptake in SB612111-pretreated monkey lateral temporal cortex at 4.92 to 6.6 mCi, iv administered at 10 mins post SB612111-treatment measured within 10 mins by PET imaging analysis; type: ADME, organism-based, Macaca mulatta; conditions: rhesus monkey, in vivo
[39] = Drug uptake in monkey caudate at 6.2 mCi, iv administered as bolus dose followed by naloxone-treatment at 37 mins measured at 120 mins by PET imaging analysis; type: ADME, organism-based, Macaca mulatta, Caudate nucleus; conditions: rhesus monkey, in vivo, 2 h; method in brief: as §1
[40] = Metabolic stability in monkey plasma for 0.5 hrs; type: ADME, cell-free, Macaca mulatta; conditions: rhesus monkey, read-out: Stability; method in brief: as §4
[41] = Drug uptake in monkey lateral temporal cortex at 6.2 mCi, iv administered as bolus dose followed by naloxone-treatment at 37 mins measured at 120 mins by PET imaging analysis; type: ADME, organism-based, Macaca mulatta; conditions: rhesus monkey, in vivo, 2 h; method in brief: as §1

## [11CH3]NC(=O)[C@@H](Cc1ccccc1F)CN1CCC2(CC1)OCCc1cc(F)sc12
[1]
  Drug uptake: Not Active
[2]
  Drug uptake: Not Active
[3]
  Drug uptake: Not Active
[4]
  Drug uptake: Active
[5]
  Drug uptake: Not Active
Brain [6]
  Drug uptake: Active
[7]
  fraction unbound: 0.113
[8]
  remaining at 2 h: 98.9%
[9]
  Drug uptake: Active
[10]
  Drug uptake: Active
[11]
  Drug uptake: Active
Plasma [12]
  Stability: 94.9%
[13]
  remaining at 100 min: 94.9%
[14]
  Drug uptake: Not Active
[15]
  Drug uptake: Not Active
[16]
  fraction unbound: 0.11
[17]
  Drug uptake: Not Active
[18]
  Drug uptake: Not Active
[19]
  Drug uptake: Not Active
[20]
  Drug uptake: Not Active
[21]
  Drug uptake: Active
[22]
  Drug uptake: Not Active
[23]
  Drug uptake: Not Active
[24]
  Drug uptake: Not Active
[25]
  Drug uptake: Not Active
Plasma [26]
  Drug metabolism: Active
[27]
  Drug uptake: Active
[28]
  Drug uptake: Active
[29]
  remaining at 0.5 h: 100%
[30]
  Drug uptake: Active
[31]
  Drug uptake: Not Active
[32]
  Drug uptake: Not Active
[33]
  Drug uptake: Not Active
Plasma [34]
  Drug metabolism: Active
[35]
  Drug uptake: Active
[36]
  Drug uptake: Not Active
Brain [37]
  Drug uptake: Not Active
[38]
  Drug uptake: Active
[39]
  Drug uptake: Not Active
[40]
  remaining at 0.5 h: 99.9%
[41]
  Drug uptake: Not Active
